FLuc inhib CS: inhibits firefly luciferase, flagging false hits in luciferase inhibition screens. P08659. ATPLite firefly luciferase biochemical luminescence, 10 min. inhibition, % at 10 µM. 1.5% of 200,000 active. AID 1006;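 active = inhibition above about 50% when tested at 10 µM, limit read from the data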
Target sequence (P08659 whole entry, looked up): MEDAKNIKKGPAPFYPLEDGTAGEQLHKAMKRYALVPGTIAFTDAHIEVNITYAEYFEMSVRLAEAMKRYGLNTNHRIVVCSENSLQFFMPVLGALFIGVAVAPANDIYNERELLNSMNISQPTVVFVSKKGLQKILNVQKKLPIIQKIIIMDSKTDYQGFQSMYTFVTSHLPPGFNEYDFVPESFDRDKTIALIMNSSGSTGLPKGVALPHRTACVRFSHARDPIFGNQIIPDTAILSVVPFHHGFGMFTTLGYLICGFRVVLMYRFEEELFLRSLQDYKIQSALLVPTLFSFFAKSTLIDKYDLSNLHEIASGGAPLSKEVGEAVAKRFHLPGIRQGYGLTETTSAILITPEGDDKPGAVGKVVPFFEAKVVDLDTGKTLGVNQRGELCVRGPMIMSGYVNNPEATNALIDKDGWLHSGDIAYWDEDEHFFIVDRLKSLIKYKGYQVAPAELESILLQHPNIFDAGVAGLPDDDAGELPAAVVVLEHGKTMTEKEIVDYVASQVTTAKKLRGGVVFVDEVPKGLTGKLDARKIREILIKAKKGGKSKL
FLuc stim CS: firefly luciferase counter-screen for stimulation assays; P08659; ATPlite luciferase biochemical, luminescence, 10 min; 0 = ATP-free wells, 1 = DMSO control; activation factor at 10 µM; 200,000 tested, under 10 active;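 active = luciferase activation factor, scaled between plate controls, of at least 2 with compound at 10 µM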
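Assay system – cell-free luciferase reagent · Medium – PBS-based ATP solution · Dosing – test compounds dosed from 2 mM stocks in 100% DMSO · Timing – 10 min, room temperature · Technique – light output (luminescence) · Measure – luminescence gain marking luciferase activators · Controls – No-ATP low control, compound-free enzyme-plus-ATP high control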
STAT1 act: increases IFN-gamma driven STAT1 reporter signal | NIH 3T3 STAT1-luciferase reporter, luminescence; 100% = IFN-gamma alone, no compound | activation (% of control), % at 5.5 µM | 2.6% of 200,000 active;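 active = activation above the screen-wide mean activation plus 3 SD, cut at about 130% in these data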;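 also: raw ratio to IFN-gamma control signal so 100% means no change and 0% no light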
NF-kB neuron act: NF-kB expression increase, human neuronal cells. AID 1239. NF-kB reporter expression; stronger effect = higher value. fold change at 12.5 µM. 1.6% of 190,000 active; in the data active = fold change above about 3.3
APP 5'UTR act: APP 5'UTR luciferase reporter activation | AID 1276 | SH-SY5Y APP 5'UTR luciferase reporter, luminescence; zero percent = DMSO vehicle wells | 1% of 190,000 active | activation, % at 2 µM;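 active = activation above a set limit, based on mean plus 3 SD of controls, cut at about 140% in these data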
Numbers without * were called inactive; / = no result given. Shown are actives, neighbours in structure and some others; about 4.3% of the full set was active somewhere.

SMILES	FLuc inhib CS	FLuc stim CS	STAT1 act	NF-kB neuron act	APP 5'UTR act
O=C1c2ccccc2S(=O)(=O)N1CC1CC(c2ccc(Cl)cc2)=NO1 (stereo not drawn)	50*	0.5	139*	1.4	100
CC(=O)c1sc(NC(=O)C=C(C)C)nc1C	7	0.9	105	1.9	13
COc1ccc(/C=N/NC(=O)CN2CCSCC2)c(OC)c1	-4	1	106	0.97	11
O=C(N/N=C/c1ccc2c(c1)OCO2)c1ccc2ccccc2n1	67*	0.3	95	1	24
N#Cc1cnc2sc3ccccc3n2c1=N	-3	1	130*	3.2	-7
O=c1sc(Nc2ccccc2)nc2ccccc12	-8	1.1	88	0.88	19
O=C(/C=C/c1ccccc1Cl)NCc1cccs1	12	0.9	131*	2	31
COc1cc(/C=N/NC(=O)c2ccccc2Cl)ccc1Oc1ccc([N+](=O)[O-])cn1	-1	1	92	0.82	-15
Cc1cccc(NC2SC(=O)N(c3ccccc3)C2=O)c1 (stereo not drawn)	-2	1	100	3.5*	43
CCS(=O)(=O)N1CCN(c2ccc([N+](=O)[O-])c(NCC3CCCO3)c2)CC1 (stereo not drawn)	-9	1.1	95	1.2	5
CC(C)(C)NC(=O)C(=O)N/N=C/c1ccc(Br)cc1	0	1	116	1.4	13
COc1ccc(OC)c(N/C=C/C(=C(C#N)C#N)N(C)C)c1	4	1	91	1.1	-13
Cc1cc(C(=O)N/N=C/c2ccc3c(c2)OCO3)c(C)o1	64*	0.4	113	1.7	21
O=C(Nc1ccc2c(c1)ncn2-c1ccccc1)c1ccco1	29	0.7	140*	1.2	70
Cc1cc(N(CCO)CCO)ccc1N=Nc1cc(F)ccc1F	-1	1	133*	1.1	19
CS(=O)(=O)N1CCN(c2ccc(NC(=O)c3ccc(Br)o3)cc2)CC1	10	0.9	130*	1.9	27
Cc1c(NC(=O)CC2NC(=O)NC2=O)c(=O)n(-c2ccccc2)n1C (stereo not drawn)	-3	1	98	1.1	16
COC(=O)c1ccc(/C=N\N2CCN(Cc3ccc(C)cc3)CC2)cc1	-5	1.1	99	1	-3
O=C(CSc1nnc(CNC(=O)c2c(F)cccc2Cl)o1)Nc1ccc2c(c1)OCCO2	8	0.9	104	1	18
c1ccc(-c2cc(N3CCCCCC3)n[nH]2)cc1	2	1	130*	1.4	28
COc1ccc(C(=O)Nn2c(SCc3cccc([N+](=O)[O-])c3)nc3ccccc3c2=O)cc1	14	0.9	144*	0.86	94
O=C(/C=C/NNC(=O)c1ccccc1)c1ccc(Br)cc1	7	0.9	109	1.6	25
O=C(/C=C/c1ccc(Cl)cc1Cl)c1nc2ccccc2[nH]1	66*	0.3	101	1.2	6
CNC(=S)N/N=C/C1=CCC2CC1C2(C)C (stereo not drawn)	62*	0.4	98	1.1	-20
CSc1nc2ccc(NC(=O)c3ccc(F)c(F)c3)cc2s1	0	1	140*	2.4	49
SMILES	FLuc inhib CS	FLuc stim CS	STAT1 act	NF-kB neuron act	APP 5'UTR act
O=C(CC(SCc1ccco1)c1ccc(O)cc1)c1cccs1 (stereo not drawn)	2	1	118	5.4*	71
COc1cc(NC(=O)c2cc3ccccc3o2)c(OC)cc1Br	-1	1	100	1.1	0
Cc1cccc(/C=C2\CCC(=C3SCCCS3)C2=O)c1	93*	0.1	90	2.4	172*
O=c1[nH]c2ccccc2nc1CCc1ccccc1	-5	1	145*	1.1	15
CCn1cc(C(=O)OCC(=O)c2cc(C)n(-c3ccccc3F)c2C)c(=O)c2ccc(C)nc21	-2	1	100	1	1
Cc1[nH]c2ccccc2c1C(=O)CSC(=S)N(C)C	3	1	130*	1.6	27
Cc1ccsc1C1NC(=O)c2c(sc3c2CCCC3)N1 (stereo not drawn)	2	1	133*	1.8	83
CCOc1ccccc1CNC(=O)c1ccc(Sc2ccc(Cl)cc2)c(NC(C)=O)c1	-5	1	103	0.76	5
Cc1cc(C(=O)c2ccccc2)nc2ccccc12	-8	1.1	89	1.1	-5
Cc1ccc(NC(=O)/C=C/c2cccs2)c([N+](=O)[O-])c1	32	0.7	146*	7*	173*
O=C(Nc1ccc2oc(-c3ccccc3)nc2c1)c1cccs1	16	0.8	143*	2.1	155*
C/C(=N\NC(=O)c1ccccc1[N+](=O)[O-])c1ccc(Br)s1	-6	1.1	91	/	-3
COc1ccc(CCNC(=O)C(=O)N2CCCC2)cc1OC	2	1	86	1.1	-3
COc1ccc(C(=O)c2cc3cccc(OC)c3o2)cc1	49	0.5	150*	4.2*	99
Cc1nc(NC(=O)c2ccccc2)nc2cc3c(cc12)OCO3	19	0.8	129*	1.6	34
Cc1cccc(C(=O)Oc2ccccc2/C=N/Nc2ccc([N+](=O)[O-])cc2)c1	-5	1.1	90	1	-16
Nc1ccc2nc[nH]c2c1	1	1	98	1.5	-12
COc1ccc2c(c1OC)C(=O)N(c1cccc(C(F)(F)F)c1)C2	47	0.5	149*	7.4*	14
O=c1c2c(-c3ccccc3)csc2ncn1/N=C/c1c2ccccc2cc2ccccc12	-4	1	95	0.8	-1
Cc1ccc2nc(-c3ccccc3)c(CC(=O)O)c(C(=O)O)c2c1	-9	1.1	98	1.6	8
COC(=O)c1[nH]c(=O)c2ccccc2c1OCc1ccccc1	-5	1.1	99	3.8*	0
O=C1NC2(C=Cc3c(ccc4ccccc34)O2)Oc2ccccc21 (stereo not drawn)	-4	1	141*	1.5	3
O=C(COc1ccc(Cl)cc1)Nc1ccc2c(c1)CCC2	4	1	89	1.2	29
O=C(N/N=C/C1CC=CCC1)c1ccc(Cl)cc1O (stereo not drawn)	55*	0.4	91	1.4	18
O=C(c1ccc(Cl)c(Cl)c1)c1cnc(Nc2ccccc2)s1	-3	1	95	1.2	1
SMILES	FLuc inhib CS	FLuc stim CS	STAT1 act	NF-kB neuron act	APP 5'UTR act
C/C(=N\Nc1ncc(Cl)cc1Cl)c1ccccn1	94*	0.1	36	0.44	-70
CC(C)n1c(/N=C/c2c[nH]c3ccccc23)nc2ccccc21	33	0.7	115	1.2	-8
CC(C)NC(=O)c1ccccc1NC(=O)Cc1ccc([N+](=O)[O-])cc1	-5	1.1	100	1.2	4
Cc1ccc2nc(-c3sc4nc(C)cc(C)c4c3N)[nH]c2c1	64*	0.4	131*	2.8	170*
Cc1ccc(-n2[nH]c(C)c(/C=N/NC(=O)c3ccc([N+](=O)[O-])cc3)c2=O)c(C)c1	-6	1.1	100	0.79	14
Cc1ccc(NC(=O)c2ccco2)c([N+](=O)[O-])c1	15	0.9	139*	/	39
Cc1nnc(SCc2nc3ccccc3s2)n1N	18	0.8	134*	1.6	91
Cc1oc2cc3c(C(=O)N4CCCCC4)c(C)oc3cc2c1C(=O)N1CCCCC1	2	1	139*	0.88	71
